Assay results from ChEMBL document CHEMBL1641445, “Synthesis, antiprotozoal, antimicrobial, β-hematin inhibition, cytotoxicity and methemoglobin (MetHb) formation activities of bis(8-aminoquinolines)” (Bioorg Med Chem, 2011).
Values after ≈ are worked out from the molar mass of the structure shown. Active and inactive are the calls of the source. The rule behind the calls is not given here.

Columns and labels:
Leishmania donovani = assay: Antileishmanial activity against promastigotes of Leishmania donovani by alamar blue assay; type: functional, organism-based
[1] = Hematotoxicity against RBC assessed as formation of methemoglobin at 20 ug/ml relative to control; type: cell-based; settings: erythrocyte
In short: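 Metabolism-linked methemoglobin toxicity in vitro. Percent MetHb formation was determined at 20 µg/mL of compound relative to vehicle control.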

Candida albicans = assay: Antifungal activity against Candida albicans ATCC 90028 at 20 ug/ml; type: functional, organism-based
Staphylococcus aureus = assay: Antibacterial activity against methicillin-resistant Staphylococcus aureus ATCC 43300 by CLSI method; type: functional, organism-based
In short: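 Broth dilution method (NCCLS M7-A5). […] MIC is the lowest concentration allowing no detectable growth. MBC is the lowest concentration killing the organism. Highest test concentration was 20 µg/mL.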

Vero = assay: Cytotoxicity against african green monkey Vero cells up to 10 ug/ml by neutral red assay; type: cell-based; settings: chlorocebus sabaeus
In short: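 Vero (monkey kidney) cells were exposed up to a highest concentration of 10 µg/mL. Viability was read by neutral red uptake.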

Cryptococcus neoformans = assay: Antifungal activity against Cryptococcus neoformans ATCC 90113; type: functional, organism-based
Plasmodium falciparum [2] = assay: Antimalarial activity against chloroquine-sensitive Plasmodium falciparum D6 by LDH assay; type: functional, organism-based
In short: (§1)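 Antiplasmodial activity was measured in vitro against P. falciparum blood-stage cultures. Read-out was parasite lactate dehydrogenase (LDH) activity, with IC50 values expressed in µg/mL. The same protocol was used for the D6 and W2 strains.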

[3] = Inhibition of beta-hematin formation; type: functional
[4] = test system: Mycobacterium intracellulare; assay: Antibacterial activity against Mycobacterium intracellular ATCC 23068 at 20 ug/ml by CLSI method; type: functional, organism-based
Plasmodium falciparum [5] = assay: Antimalarial activity against chloroquine-resistant Plasmodium falciparum W2 by LDH assay; type: functional, organism-based; in short: as §1
[6] = test system: Mycobacterium intracellulare; assay: Antibacterial activity against Mycobacterium intracellular ATCC 23068 by CLSI method; type: functional, organism-based
[7] = Plasmodium falciparum, D6, read-out: IC50
[8] = Leishmania donovani, read-out: IC50
[9] = Plasmodium falciparum, W2, read-out: IC50

SMILES | IC90 (Leishmania donovani; Leishmania donovani) [µg/mL] | Methemoglobin formation [1] [%] | IC50 (Staphylococcus aureus) [µg/mL] | Activity (Vero) | IC50 (Plasmodium falciparum [2]; [7]) [µg/mL] | IC50 [3] [µM] | IC50 (Leishmania donovani; [8]) [µg/mL] | IC50 [4] | IC50 (Plasmodium falciparum [5]; [9]) [µg/mL] | IC50 (Plasmodium falciparum [2]) | MIC (Staphylococcus aureus) [µg/mL] | further results
C[C@@H]1[C@H](O)[C@@H](C)/C=C/C=C/C=C/C=C/C=C/C=C/C=C/[C@H](O[C@@H]2O[C@H](C)[C@@H](O)[C@H](N)[C@@H]2O)C[C@@H]2O[C@](O)(C[C@@H](O)C[C@@H](O)[C@H](O)CC[C@@H](O)C[C@@H](O)CC(=O)O[C@H]1C)C[C@H](O)[C@H]2C(=O)O [AMPHOTERICIN B] | 0.35 (≈ 0.379 µM) |  |  |  |  |  |  |  |  |  |  | 
COc1cc(NC(C)CCCNC(=O)NC(CCCNC(=N)N)C(=O)NCCCC(C)Nc2cc(OC)cc3cccnc23)c2ncccc2c1.Cl (single isomer, unassigned; 39) | 36 | 5.5 | 15 | Non-toxic | 2.4 | 88 | 19 | Not Active | 1.5 |  |  | IC50 (Candida albicans): Not Active; MBC (Staphylococcus aureus): 20 µg/mL; IC50 (Cryptococcus neoformans): 15 µg/mL; MFC (Cryptococcus neoformans): 20 µg/mL; MIC (Cryptococcus neoformans): 20 µg/mL
COc1cc(NC(C)CCCNC(=O)C(=O)NCCCC(C)Nc2cc(OC)cc3cccnc23)c2ncccc2c1.Cl.Cl (stereo unspecified) | > 40 | 6.45 |  | Non-toxic |  | > 1000 | 15 |  |  | Not Active |  | IC50 (Plasmodium falciparum [5]): Not Active
COc1cc(NC(C)CCCNC(=O)N[C@@H](CCCCN)C(=O)NCCCC(C)Nc2cc(OC)cc3ccc(C(C)(C)C)nc23)c2nc(C(C)(C)C)ccc2c1.Cl (stereo partly specified) | 38 | 1.1 | 8 | Non-toxic |  | > 1000 | 19 | Not Active |  | Not Active | 20 | MBC (Staphylococcus aureus): 20 µg/mL; MBC [4]: inactive; MIC [4]: inactive; IC50 (Plasmodium falciparum [5]): Not Active
COc1cc(NC(C)CCCNC(=O)c2ccncc2C(=O)NCCCC(C)Nc2cc(OC)cc3ccc(C(C)(C)C)nc23)c2nc(C(C)(C)C)ccc2c1.Cl (stereo unspecified) | 31 | 1.2 | 15 | Non-toxic | 1.5 | 70 | 16 | Not Active | 0.87 |  | 20 | MBC (Staphylococcus aureus): 20 µg/mL; MBC [4]: inactive; MIC [4]: inactive
COc1cc(NC(C)CCCNC(=O)c2cncc(C(=O)NCCCC(C)Nc3cc(OC)cc4ccc(C(C)(C)C)nc34)c2)c2nc(C(C)(C)C)ccc2c1.Cl (stereo unspecified) |  | 0.55 |  | Non-toxic |  | 120 | 19 |  |  |  |  | IC90 (Leishmania donovani): inactive
COc1cc(NC(C)CCCNC(=O)NC(CCCN)C(=O)NCCCC(C)Nc2cc(OC)cc3cccnc23)c2ncccc2c1.Cl (single isomer, unassigned; 40) | 39 | 6.1 | 10 | Non-toxic | 4.2 | 154 | 18 | Not Active | 2.8 |  | 20 | IC50 (Candida albicans): Not Active; IC50 (Cryptococcus neoformans): 7 µg/mL
COc1cc(NC(C)CCCNC(=O)NC(CCCNC(=N)N)C(=O)NCCCC(C)Nc2cc(OC)cc3cccnc23)c2ncccc2c1.Cl (single isomer, unassigned; 36) | 7.2 | 3.1 | 15 | Non-toxic |  | 90 |  |  |  |  | 20 | IC50 (Candida albicans): Not Active; IC50 (Cryptococcus neoformans): 6.5 µg/mL; MFC (Cryptococcus neoformans): 10 µg/mL; MIC (Cryptococcus neoformans): 10 µg/mL; IC50 [6]: 15 µg/mL; MBC [6]: 20 µg/mL; MIC [6]: 20 µg/mL
COc1cc(NC(C)CCCNC(=O)NC(CCCCN)C(=O)NCCCC(C)Nc2cc(OC)cc3cccnc23)c2ncccc2c1.Cl (single isomer, unassigned) | > 40 | 3.75 |  | Non-toxic | 2.7 | 80 | 18 |  | 2.7 |  |  | 
COc1cc(NC(C)CCCNC(=O)c2cccc(C(=O)NCCCC(C)Nc3cc(OC)cc4cccnc34)n2)c2ncccc2c1.Cl (stereo unspecified) |  | 5.7 |  | Non-toxic |  | 123 | 6.5 |  | 2.3 |  |  | IC90 (Leishmania donovani): inactive
COc1cc(NC(C)CCCNSC(=O)NCCCC(C)Nc2cc(OC)cc3cccnc23)c2ncccc2c1.Cl.Cl (stereo unspecified) | 38 | 10.9 |  | Non-toxic |  | 153 | 20 |  | 4.76 | Not Active |  | 
COc1cc(NC(C)CCCNC(=O)c2cccc(C(=O)NCCCC(C)Nc3cc(OC)cc4ccc(C(C)(C)C)nc34)n2)c2nc(C(C)(C)C)ccc2c1.Cl (stereo unspecified) |  | 0.25 |  | Non-toxic |  | > 1000 |  |  | 4.5 | Not Active |  | IC50 (Leishmania donovani): Not Active; IC90 (Leishmania donovani): inactive
N=C(N)c1ccc(OCCCCCOc2ccc(C(=N)N)cc2)cc1 [PENTAMIDINE] | 3.8 (≈ 11.2 µM) |  |  |  |  |  |  |  |  |  |  | 
